Measured values from the EternaBench riboswitch data.

System: MS2 coat protein
Experiment: apparent Kd, MS2 coat protein; higher = weaker binding; RNA-MaP array; FMN 200 µM where present
Procedure, shortened: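 Apparent Kd: the median of filtered binding-curve fits from single clusters. Designs were transcribed on Illumina sequencing-chip clusters by stalled E. coli RNA polymerase and titrated with SNAP-549-labelled MS2 coat protein from 0.7 or 1.5 nM, doubling to 3 µM, in 100 mM Tris-HCl pH 7.5, 80 mM KCl, 4 mM MgCl2, BSA, DTT, yeast tRNA and Tween-20. Each series ran without and then with constant ligand, and green signal was normalised to red-channel RNA signal and control-cluster median Fmax.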

[1] = designed as: OFF switch for flavin mononucleotide, no ligand
[2] = ligand present: flavin mononucleotide, designed as: OFF switch for flavin mononucleotide
[3] = designed as: ON switch for flavin mononucleotide, no ligand
[4] = ligand present: flavin mononucleotide, designed as: ON switch for flavin mononucleotide

Sequence | apparent Kd [1] [nM] | apparent Kd [2] [nM] | apparent Kd [3] [nM] | apparent Kd [4] [nM]
AAAUAACCUAGCAAAAUUUCCUCACAUGAGGAUCACCCAUGUAGAAGGCUGUCCUAAAAUAGGACAGAGGAUAUACGUGCUAGG | 6.82 | 107 |  | 
CGCUGGUGAGGAUAUGGGUGUGGUUACAUGAGGAUCACCCAUGUGGUGUCGCGCGUGGGUCCAGAAGGCGCGGGUG | 246 | 170 |  | 
GGAUCCAACACAGGAUAUGCUGGACUUUGUCCAGCAGAAGGGUGAAGAACAUGAGGAUCACCCAUGUGGAUCCAUAUAUUUUAU |  |  | 262 | 16.5
AACAGCUCGUCAGGAUAUAUUAUCUUUUUAUGUAUUUAUGUACAUGAGGAUCACCCAUGUUGUUUGUAGAAGGGACGAGCUGAA | 30.4 | 26.5 |  | 
CAGGUAGACUGAGGAUAUACAAAGACCUAGUUUAUCUAGGUCAAAAUCACAUGAGGAUCACCCAUGUAGAAGGCAGUCUGCCUG | 15.7 | 26 |  | 
GGGUACAUCGGAGGAUAUCAUGUAAAUACAUGAGGAUCACCCAUGUCGAUGGAGACAUCGGAGAUUGAGAAGGCCAAUGUACCG |  |  | 180 | 8.76
GGAUGACAAAGUCAUCCAAUACGAACAUGAGGAUCACCCAUGUAGGAUAUGCAACACAAAGUGUUGCAGAAGGACAUGUGUCUU | 30.4 | 136 |  | 
UUACUCAUGUAAGGAUAUGCAGCCGAAACGGCUGCAGAAGGUACUACAAUACAUGAGGAUCACCCAUGUAAAAUAAAUAAAGUU |  |  | 53.7 | 22.7
AGUUGGCGAGGAUAUACAUGAGGAUCACCCAUGUGAGAGAUACUAGUGAGGUCGAUUGGUAGAAGGCGCUGACA | 132 | 106 |  | 
UCAUGAAGGGCAGGAUAUGGACAUGAGGAUCACCCAUGUACAUGGGAUAAUAUACUAAAUUAAUACUAGAAGGGUUACAUAAAU | 37.2 | 24.6 |  | 
GCGCUUAUACAGAAGGCCAGUUACAUGAGGAUCACCCAUGUUAGAUUGUGGAGGAUAUGUGUUUUAUUACAGAUAGUUGAGCGC |  |  | 13.4 | 6.84
AGUACCAUGUAGAAGGGAUAUCUCAAAGAGAUAUCAGGAUAUACAUGAGGAUCACCCAUGUAAAUGUACUCCAGGAAACUGGAA | 19.8 | 55.3 |  | 
CCCGGGUUUGUGAGGAUAUUGGGCCCGAAAGGGCCCGAGAAGGCACAUGAGGAUCACCCAUGUAAGGGCCCGGG | 25.8 | 26.4 |  | 
UGCAUGGUAGGAUAUACGGAGCAUUAGGGUUUGUUAUGUGGACAUGAGGAUCACCCAUGUAGAAGGGCCGUGCU | 37.3 | 57.1 |  | 
GCUGCAAAGUAAGGAUAUGCCUAGGAAACCUAGGCAGAAGGUACAUGAGGAUCACCCAUGUUAACGCAAAGCGAAUAAAGCAGC | 18.1 | 24.1 |  | 
UUCGGCGCACAGAAGGAUCGGUACAUGAGGAUCACCCAUGUAAGCAAAGAUAGGAUAUGUGGAGCUUACAGGGAAAAUGAACAA |  |  | 93.2 | 19
GCGUAACAUGAGGAUCACCCAUGUGCCCGAGAAUUCGGGCCGAGAAGGGUGACCGGACGUAUGGCACAGGAUAUCGACGUUGUG |  |  | 25.2 | 12.1
AGCGGAUUGUAGAAGGGUGACAUGAGGAUCACCCAUGUUCAAAUGCGAUUUACGGUAAUUGAUCCACAGGAUAUACUGUCCGAG |  |  | 942 | 266
GAUUGUGAAGGAUAUACUGGAGGAGUGCGAUAGAAGCACGAACAUGAGGAUCACCCAUGUAGAAGGUCAGGAGU | 34.5 | 21.6 |  | 
UUGGACGUCGUAGGAUAAGUAGGAUAUUCCUACAUGAGGAUCACCCAUGUUGACAUGGAAGAAGGACAGAAGGACGAUGUCCAU |  |  | 96.2 | 4.48
GUGGUGCAUAUACGUGGAUGUACAUGAGGAUCACCCAUGUAAGAGGAUAUGCGGAUACUAGCUCAGCAGAAGGCUUACAACUGA | 11.3 | 41 |  | 
ACAUGAGGAUCACCCAUGUUCACAUAGGAUAUUGAUUAUAUUGGUUUAAGAAUAGUAAUUGACCACAAGAAGGAUGCCUGAUCU |  |  | 12.2 | 9.7
GUAGCAUACAGAGGAUAUUCAAACCGGAAACGGAACAUGAGGAUCACCCAUGUGGCGAAAGCCAGGGAGAAGGCUGAAUGCUAC |  |  | 44.5 | 16.8
GCGAUUUUGUAAGGAUAUACACGAGUUUCAAGUGUAGAAGGUACUUACAUGAGGAUCACCCAUGUAUACUUGGAUAAUAGUCGU |  |  | 29.2 | 23.5
ACAUGAGGAUCACCCAUGUGAUGAUCUCCCAUGUCAUAUUUCAGAAGGCUCGCGUGUUUGAUGAGAGAGGAUAUGGAAUAUGCG | 208 | 152 |  | 
GUAUCAUACCAAGGAUAUUUAGGACUUGUAUAGACAUGAGGAUCACCCAUGUGGCGUUAGUCACGGGAGAAGGUGGUAUGAUAC |  |  | 88.4 | 17.5
AUCAAUCAUGUAGGAUAUGCGUGGCGAAGCUAUGCAGAAGGACAUGAGGAUCACCCAUGUCUUUCUGUCUGCGGACGGACAGGA | 19.2 | 55.7 |  | 
ACAUGACAUGAGGAUCACCCAUGUGAGGAUAUGCGAAAAAAAUUUUUAAAAAAAAUUGGCAGAAGGCACAAAAU | 121 | 139 |  | 

Sequence | apparent Kd [1] [nM] | apparent Kd [2] [nM] | apparent Kd [3] [nM] | apparent Kd [4] [nM]
GAGCUGCAGACAGGAUAUGAGACCGCCACGGUCUCAGAAGGGUCAUGUUCUACAUGAGGAUCACCCAUGUCGGACAGCUCGAAG |  |  | 140 | 11.8
CUCGUGUUAGGAUAUCGUGGCUGGGCUGGGACGUCCGAUCGCGAGAAGGGACAUGAGGAUCACCCAUGUAAAAC | 36.7 | 86 |  | 
CUCCCGAUCACAGGAUAUGCACAUACAAUUAAGGCAGAAGGGUGAUAGUCGGCCGGACAUGAGGAUCACCCAUGUGCAAGGAUA |  |  | 285 | 85.2
UGUCGGAGCAGAGGAUAUUACAUGAGGAUCACCCAUGUAUGAUCCAAUAGCUGGAAACAGCAAUGUAAGAAGGCUGCUCCGACA | 291 | 8.48 |  | 
UUCAAGGAAGGAUAUCUCGGCCCGGACAUGAGGAUCACCCAUGUUGUUUUUAGAUUCGUGAGAGAAGGUCUUAUAU | 38.8 | 26.5 |  | 
UGUCGGACCAGAGGAUAUUACAUGAGGAUCACCCAUGUAUGAACCAAUAGCUGGAAACAGCAAUGUAAGAAGGCUGCUCCGACA | 9.74 | 105 |  | 
AUCAGCUCGUCAGGAUAUACAACACUGCUUCGGCAGUAUGAUAAGAUAACAUGAGGAUCACCCAUGUAGAAGGGACGAGCUGAU | 6.99 | 9.17 |  | 
UGUAACCUAGGAUAUACAUGAGGAUCACCCAUGUAAUGUAGUAUAGUGUGUGUGAGGUGUAGAAGGAGGGAUGU | 79.5 | 125 |  | 
UAUUAUUGCAAGGAUAUGCUUUUUAUUUCUUUUGCAGAAGGUGCAACAUGAGGAUCACCCAUGUUUCCGGGUAU | 19.7 | 28.9 |  | 
GUACCUUAUGAGAAGGCGAUCAUUAAACAUGAUCGAGGAUAUCAUGUAAACAUGAGGAUCACCCAUGUAUGGGUAUUAUGGUAC |  |  | 66.7 | 19.3
GCAGCUAAUAUUAUACAUGAGGAUCACCCAUGUUACAUGAGUAAGGAUAUUGAUGAUUAUAUAAACAAGAAGGUACGUAGCUGC |  |  | 15.7 | 7.49
GGAUGACAAAGUCAUCCAUAACGAACAUGAGGAUCACCCAUGUAGGAUAUGCUACUCAAAGAGUAGCAGAAGGACAUGUGUCUU | 33.9 | 158 |  | 
GAGUAGAAGUUAGGAUAUUGGAUAGGGACGGAAUAAGAAGGAGCAAGACAUGAGGAUCACCCAUGUGUAGAAGAAGAGAUCCUC | 448 | 168 |  | 
AUAAUGUGAGGAUAUCAGUAAGAAUGCUUCGGCAUUCUUACUGAGAAGGCACAUGAGGAUCACCCAUGUGAUUA | 201 | 964 |  | 
GGAUAGGACAGAGGAUAUACCGAUAGGAUCUACUAUCGAAGAAUCCUCACAUGAGGAUCACCCAUGUAGAAGGCUGUCCUAUCG | 40.3 | 646 |  | 
UGUCAUAAAUAGAAGGGUAGUUGGGUUUUACAUGAGGAUCACCCAUGUAUUAUAGGAUAUGUGUAAAGUUAUUAUUAAAGUAAA | 39.2 | 34.5 |  | 
UACGGGUCAGGAUAUGCGAGAGAGUGGGAAAUAGGAAGGUAGCAGAAGGGACAUGAGGAUCACCCAUGUGAGGC | 24.3 | 29.5 |  | 
GGAGUACAUGAGGAUCACCCAUGUUGGAACAAAGUAGGAUAUGUACAAUAUUAAAUAAAAACAGAAGGACUAAGAA |  |  | 47.4 | 30.8
AUCAUGUCAGGAUAUAUGACAUGGCUCUUCGGAGCAAGCUCAUAGAAGGGACAUGAGGAUCACCCAUGUAGAGC | 22.7 | 30.5 |  | 
AUUGUGUUAGGAUAUGCUUAUGCUGGGUAGUCCAGUAUGGAGUAGAAGGGACAUGAGGAUCACCCAUGUGCUCA | 20.9 | 21.2 |  | 
CUAUCGAGGUAACUCGCUAUCACACCAGAAGGGACGGAGGCACAUGAGGAUCACCCAUGUCCUAGUCAGGAUAUGGGUGAGUAG |  |  | 17.6 | 5.07
ACAUGAUCAGGAUAUACAUGAGGAUCACCCAUGUUUAUCAAAAAAGGGCUUUCUACAUGUAGAAGGGAUCUUGU | 21.8 | 39.9 |  | 
UAAUAAUUAAGAGGAUAUAUACAACAUGAGGAUCACCCAUGUACCCAUGUAGUAGAAGGCUUAUUUUUAUUUAAUAAUAUAAUU |  |  | 122 | 40.1
GGUGCGUUUGUGAGGAUAUGCUGGUCCUUGGAUCAGCAGAAGGCACAUGAGGAUCACCCAUGUGGUGUCGUUCC | 181 | 143 |  | 
AAGUUUUUACAAGGAUAUCAUUUGUUUCUAAAUUCAACAUGAGGAUCACCCAUGUAACAAUGGAGUGAGAAGGUGUGUUGGCAA |  |  | 101 | 84.6
GUGCACAUUCGAGGAUAUCGGAGAGAGAUCCUUCGAGAAGGCGAUUCAUGAUGUAUUAUCCUGGACAUGAGGAUCACCCAUGUG |  |  | 579 | 288
ACAGCGUGAGGAUAUACAUGAGGAUCACCCAUGUAUGGCAGGUUAUCCUGUCGUAAGUGUAGAAGGCACGCUGU | 20.4 | 58.5 |  | 
